Laboratory results taken from ChEMBL document CHEMBL1135255, “Design, synthesis and bioactivity evaluation of tribactam beta lactamase inhibitors” (Bioorg Med Chem Lett, 2002).

Legend:
[1] = biological target: T1, Beta-lactamase 1 (Bacillus cereus) (UniProt P00809); assay: Inhibitory activity at beta-lactamase I from Bacillus cereus expressed as percent inhibition of beta-lactam hydrolysis at a concentration of 10.0 umol/L
T1 sequence (whole entry): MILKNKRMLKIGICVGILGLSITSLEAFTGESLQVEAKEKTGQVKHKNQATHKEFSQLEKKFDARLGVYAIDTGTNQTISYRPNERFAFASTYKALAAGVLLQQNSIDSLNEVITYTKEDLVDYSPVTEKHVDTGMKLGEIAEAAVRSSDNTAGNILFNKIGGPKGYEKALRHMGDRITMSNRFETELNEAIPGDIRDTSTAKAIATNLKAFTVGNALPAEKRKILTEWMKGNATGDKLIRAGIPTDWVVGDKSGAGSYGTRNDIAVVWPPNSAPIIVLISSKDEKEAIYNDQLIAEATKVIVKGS
How it was run: (§1)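 B. cereus beta-lactamase I was preincubated with inhibitor (range 1–100) for 20 min at 25 °C in microtitre plates. Chromogenic substrate nitrocefin was then added, followed by a further 60 min incubation. Hydrolysis was monitored spectrophotometrically at 490 nm, and the reduction in nitrocefin hydrolysis was expressed as % enzyme inhibition.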

[2] = biological target: T1, Beta-lactamase 1 (Bacillus cereus); assay: Inhibitory activity at beta-lactamase I from Bacillus cereus expressed as percent inhibition of beta-lactam hydrolysis at a concentration of 1.0 umol/L; how it was run: as §1
[3] = biological target: T1, Beta-lactamase 1 (Bacillus cereus); assay: Inhibitory activity at beta-lactamase I from Bacillus cereus expressed as percent inhibition of beta-lactam hydrolysis at a concentration of 100.0 umol/L; how it was run: as §1
[4] = biological target: T1, Beta-lactamase 1 (Bacillus cereus); assay: Inhibitory activity at beta-lactamase I from Bacillus cereus expressed as percent inhibition of beta-lactam hydrolysis at a concentration of 100.0 umol/L; The inhibitory activity at lower concentrations was not determined; how it was run: as §1
Beta-lactamase class C = Beta-lactamase class C (Enterobacter cloacae, UniProt Q59401); assay: The compound was tested for its inhibitory activity towards Class C beta-lactamase from Enterobacter cloacae 908R at 0.8 umol concentration; format: single protein
Sequence of Beta-lactamase class C (Q59401 whole entry): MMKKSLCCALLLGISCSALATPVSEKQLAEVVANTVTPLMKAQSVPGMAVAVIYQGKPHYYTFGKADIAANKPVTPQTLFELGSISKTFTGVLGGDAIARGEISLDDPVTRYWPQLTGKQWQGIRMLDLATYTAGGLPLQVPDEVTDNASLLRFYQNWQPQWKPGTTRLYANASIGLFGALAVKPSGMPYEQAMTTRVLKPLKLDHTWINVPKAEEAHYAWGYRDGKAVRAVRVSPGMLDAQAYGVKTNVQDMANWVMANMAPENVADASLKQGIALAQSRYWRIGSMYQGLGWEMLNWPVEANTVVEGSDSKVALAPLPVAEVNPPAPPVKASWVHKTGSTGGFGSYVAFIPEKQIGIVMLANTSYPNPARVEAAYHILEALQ

Beta-lactamase TEM = Beta-lactamase TEM (Escherichia coli, UniProt P62593); assay: The compound was tested for its inhibitory activity towards Class A TEM-1 beta-lactamase from Escherichia coli at 0.3 umol
Sequence of Beta-lactamase TEM (P62593 whole entry): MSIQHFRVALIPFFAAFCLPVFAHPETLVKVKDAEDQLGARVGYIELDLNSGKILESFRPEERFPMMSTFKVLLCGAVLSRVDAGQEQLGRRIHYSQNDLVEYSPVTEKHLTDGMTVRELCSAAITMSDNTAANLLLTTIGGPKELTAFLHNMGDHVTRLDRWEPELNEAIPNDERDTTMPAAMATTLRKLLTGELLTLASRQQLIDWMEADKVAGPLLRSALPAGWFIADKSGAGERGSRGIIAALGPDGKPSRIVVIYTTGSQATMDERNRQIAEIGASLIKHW

SMILES | inhibition [1] [%] | inhibition [2] [%] | inhibition [3] [%] | inhibition [4] [%] | IC50 (Beta-lactamase class C) [µM] | IC50 (Beta-lactamase TEM; read-out: IC50) [µM] | IC50 (Beta-lactamase TEM) [uM l-1]
CC1(C)[C@H](C(=O)O)N2C(=O)C[C@H]2S1(=O)=O | 40 | 2 | 77 |  |  |  | 
C[C@@H](O)[C@H]1C(=O)N2C(C(=O)O)=C3CCCCC3[C@@H]12 (some centres undefined) |  |  |  | 3 |  |  | 
C/C=C1/C(=O)N2C(C(=O)O)=C3CCSCC3[C@H]12 (some centres undefined) |  |  |  | 38 | 4.2 | 100 | 
C/C=C1/C(=O)N2C(C(=O)[O-])=C3CCCCC3[C@H]12.[Na+] (some centres undefined) |  |  |  | 23 | 1.8 |  | 120
C[C@@H](O)[C@H]1C(=O)N2C(C(=O)O)=C3CCCCC3[C@H]12 (some centres undefined) |  |  |  | 5 |  |  | 
C/C=C1/C(=O)N2C(C(=O)O)=C3CCSCC3[C@@H]12 (some centres undefined) | 19 | 6 | 60 |  | 5 | 32 | 
O=C(O)[C@H]1/C(=C/CO)O[C@@H]2CC(=O)N21 | 33 | 9 | 78 |  |  |  | 
C/C=C1/C(=O)N2C(C(=O)O)=C3CCCCC3[C@@H]12 (some centres undefined) | 14 | -1 | 61 |  | 3 | 39 | 
